{
  "source": "paper PMC11525735",
  "about": "(ACS Omega, 2024)",
  "key": {"[1]": {"system": "A375 tumor-bearing mice", "experiment": "Ex vivo biodistribution study", "type": "in vivo, BALB/c nu/nu nude mice", "settings": "4 h p.i.", "outline": "(§1)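 Five-week-old female nude mice carried subcutaneous right-shoulder xenografts (5×10^6 cells), including xenografts from stable shRNA PD-L1-knockdown lines. At 100 mm³ tumour volume, mice received 1 nM Cy5.5-labelled test peptide i.v., with or without 1 μM unlabelled peptide (n = 3). Mice were killed at 4 h p.i. Tumour, brain, heart, lung, liver, stomach, intestine, spleen, kidney and muscle were imaged ex vivo through a Cy5.5 filter set. Average fluorescence per specimen was taken by ROI; mean ± SD.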"}, "[2]": {"system": "H460 xenografts", "experiment": "In vivo NIF whole-body imaging of tumor-bearing mice", "design": "species or system BALB/c nu/nu nude mice", "settings": "H460 xenograft, 1 nM Cy5.5-A11 i.v.", "outline": "(§2)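 Five-week-old female nude mice carried right-shoulder subcutaneous xenografts (5×10^6 cells). At 100 mm³, 1 nM Cy5.5-labelled test peptide was given i.v. (n = 3). Whole-body NIR imaging followed at 0.5, 1, 2, 3, 4, 5, 6 and 24 h p.i. with a Cy5.5 filter set, 1 s exposure, f/stop 4 and fixed illumination, in p/s/cm²/sr. Tumour-to-muscle ratio came from ROI mean intensities; mean ± SD.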"}, "[3]": {"system": "A375 xenografts", "experiment": "In vivo NIF whole-body imaging of tumor-bearing mice", "design": "species or system BALB/c nu/nu nude mice", "settings": "A375 xenograft, 1 nM Cy5.5-A11 i.v.", "outline": "as §2"}, "[4]": {"system": "A375 cells", "experiment": "In vitro fluorescence imaging of Cy5.5-A11", "type": "cell-based", "settings": "6 h", "outline": "(§3)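 Cells (5×10^4; kept in DMEM or RPMI-1640 with 10% FBS) were plated in chamber slides and cultured 24 h. They were then exposed to 10 nM Cy5.5-labelled test peptide at 37 °C for 6 h; blocking wells also received 1 μM unlabelled peptide. After three PBS washes, cells were fixed in 4% paraformaldehyde for 20 min and DAPI-stained. Images were taken by laser confocal microscopy.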"}, "[5]": {"system": "H460 cells", "experiment": "In vitro fluorescence imaging of Cy5.5-A11", "type": "cell-based", "settings": "6 h", "outline": "as §3"}, "[6]": {"system": "MDA-MB-231 cells", "experiment": "In vitro fluorescence imaging of Cy5.5-A11", "type": "cell-based", "settings": "6 h", "outline": "as §3"}, "[7]": {"system": "MDA-MB-231 tumor-bearing mice", "experiment": "Ex vivo biodistribution study", "type": "in vivo, BALB/c nu/nu nude mice", "settings": "4 h p.i.", "outline": "as §1"}, "[8]": {"system": "H460 tumor-bearing mice", "experiment": "Ex vivo biodistribution study", "type": "in vivo, BALB/c nu/nu nude mice", "settings": "4 h p.i.", "outline": "as §1"}, "[9]": {"system": "MDA-MB-231 xenografts", "experiment": "In vivo NIF whole-body imaging of tumor-bearing mice", "design": "species or system BALB/c nu/nu nude mice", "settings": "MDA-MB-231 xenograft, 1 nM Cy5.5-A11 i.v.", "outline": "as §2"}, "[10]": {"system": "PD-L1", "settings": "various cancer cells; cited from earlier work"}, "[11]": {"settings": "0.5-6 h p.i., ROI analysis, n = 3"}},
  "data": [
    {"substance": "Cy5.5-EYVQTVKSSKG [Cy5.5-A11]", "values": [
      {"measurement": "ex vivo uptake in the xenografts with excessive unlabeled A11", "setting": "[1]; A375, blocking group, 1 nM Cy5.5-A11 + 1 μM unlabeled A11 i.v.", "result": "obviously reduced"},
      {"measurement": "ex vivo uptake of the probe in the xenografts", "setting": "[1]; A375, nonblocking group, 1 nM Cy5.5-A11 i.v., ex vivo fluorescence, ROI", "result": "significant uptake"},
      {"measurement": "organ uptake (biodistribution)", "setting": "[1]; A375 tumor-bearing mice, three groups (nonblocking, blocking, PD-L1 KD), ex vivo fluorescence, ROI", "result": "higher in the liver and kidney than that in other organs"},
      {"measurement": "ex vivo fluorescent signal in xenografts of cancer cells with PD-L1 knockdown", "setting": "[1]; PD-L1 knockdown A375, 1 nM Cy5.5-A11 i.v.", "result": "dramatically decreased"},
      {"measurement": "tumor-to-muscle fluorescence signal ratio", "setting": "[2]; [11]", "result": "High"},
      {"measurement": "tumor-specific fluorescence signal at 24 h p.i.", "setting": "[2]; 24 h p.i.", "result": "distinctly visible"},
      {"measurement": "time of peak tumor-specific fluorescence signal", "setting": "[2]; n = 3", "result": 2, "unit": "h p.i."},
      {"measurement": "tumor-to-muscle fluorescence signal ratio", "setting": "[3]; [11]", "result": "High"},
      {"measurement": "tumor-specific fluorescence signal at 24 h p.i.", "setting": "[3]; 24 h p.i.", "result": "distinctly visible"},
      {"measurement": "time of peak tumor-specific fluorescence signal", "setting": "[3]; n = 3", "result": 2, "unit": "h p.i."},
      {"measurement": "fluorescent signal of cells, blocking with unlabeled A11", "setting": "[4]; A375, 10 nM Cy5.5-A11 + 1 μM unlabeled A11, 37 °C, confocal microscopy", "result": "successfully blocked"},
      {"measurement": "fluorescent signal of cells", "setting": "[4]; A375, 10 nM Cy5.5-A11, 37 °C, laser confocal microscopy, nonblocking", "result": "robust fluorescent signal"},
      {"measurement": "fluorescent signal in PD-L1 knockdown versus shNC control cells", "setting": "[4]; A375 stable PD-L1 shRNA knockdown and shNC control, 10 nM Cy5.5-A11, 37 °C, confocal microscopy", "result": "seen in shNC control cells but not PD-L1 knockdown cancer cells"},
      {"measurement": "fluorescent signal of cells, blocking with unlabeled A11", "setting": "[5]; H460, 10 nM Cy5.5-A11 + 1 μM unlabeled A11, 37 °C, confocal microscopy", "result": "successfully blocked"},
      {"measurement": "fluorescent signal of cells", "setting": "[5]; H460, 10 nM Cy5.5-A11, 37 °C, laser confocal microscopy, nonblocking", "result": "robust fluorescent signal"},
      {"measurement": "fluorescent signal in PD-L1 knockdown versus shNC control cells", "setting": "[5]; H460 stable PD-L1 shRNA knockdown and shNC control, 10 nM Cy5.5-A11, 37 °C, confocal microscopy", "result": "seen in shNC control cells but not PD-L1 knockdown cancer cells"},
      {"measurement": "fluorescent signal of cells, blocking with unlabeled A11", "setting": "[6]; MDA-MB-231, 10 nM Cy5.5-A11 + 1 μM unlabeled A11, 37 °C, confocal microscopy", "result": "successfully blocked"},
      {"measurement": "fluorescent signal of cells", "setting": "[6]; MDA-MB-231, 10 nM Cy5.5-A11, 37 °C, laser confocal microscopy, nonblocking", "result": "robust fluorescent signal"},
      {"measurement": "fluorescent signal in PD-L1 knockdown versus shNC control cells", "setting": "[6]; MDA-MB-231 stable PD-L1 shRNA knockdown and shNC control, 10 nM Cy5.5-A11, 37 °C, confocal microscopy", "result": "seen in shNC control cells but not PD-L1 knockdown cancer cells"},
      {"measurement": "ex vivo uptake in the xenografts with excessive unlabeled A11", "setting": "[7]; MDA-MB-231, blocking group, 1 nM Cy5.5-A11 + 1 μM unlabeled A11 i.v.", "result": "obviously reduced"},
      {"measurement": "ex vivo uptake of the probe in the xenografts", "setting": "[7]; MDA-MB-231, nonblocking group, 1 nM Cy5.5-A11 i.v., ex vivo fluorescence, ROI", "result": "significant uptake"},
      {"measurement": "ex vivo fluorescent signal in xenografts of cancer cells with PD-L1 knockdown", "setting": "[7]; PD-L1 knockdown MDA-MB-231, 1 nM Cy5.5-A11 i.v.", "result": "dramatically decreased"},
      {"measurement": "ex vivo uptake in the xenografts with excessive unlabeled A11", "setting": "[8]; H460, blocking group, 1 nM Cy5.5-A11 + 1 μM unlabeled A11 i.v.", "result": "obviously reduced"},
      {"measurement": "ex vivo uptake of the probe in the xenografts", "setting": "[8]; H460, nonblocking group, 1 nM Cy5.5-A11 i.v., ex vivo fluorescence, ROI", "result": "significant uptake"},
      {"measurement": "ex vivo fluorescent signal in xenografts of cancer cells with PD-L1 knockdown", "setting": "[8]; PD-L1 knockdown H460, 1 nM Cy5.5-A11 i.v.", "result": "dramatically decreased"},
      {"measurement": "tumor-to-muscle fluorescence signal ratio", "setting": "[9]; [11]", "result": "High"},
      {"measurement": "tumor-specific fluorescence signal at 24 h p.i.", "setting": "[9]; 24 h p.i.", "result": "distinctly visible"},
      {"measurement": "time of peak tumor-specific fluorescence signal", "setting": "[9]; n = 3", "result": 2, "unit": "h p.i."}
    ]},
    {"substance": "EYVQTVKSSKG [A11]", "values": [
      {"measurement": "action on PD-L1", "setting": "[10]", "result": "binds and degrades PD-L1"}
    ]}
  ]
}
